Assay results published in ChEMBL document CHEMBL4330162, “Structure of Hierridin C, Synthesis of Hierridins B and C, and Evidence for Prevalent Alkylresorcinol Biosynthesis in Picocyanobacteria” (J Nat Prod, 2019).
Activity calls are given as the source filed them. No cut-off for these calls is given here.

Columns and labels:
[1] = tested on: Plasmodium falciparum; assay: Antimalarial activity against Plasmodium falciparum 3D7 infected in human erythrocytes after 48 hrs by SYBR Green-1 dye based assay; type: functional, organism-based; conditions: 3D7, 48 h
Summary of the method: (§1)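 Asexual parasites kept on human erythrocytes in RPMI 1640 with 25 mM HEPES, […] hypoxanthine and 10% AlbuMAX II, pH 7.2. Cultures held at 37 °C under 5% O2 and 3−5% CO2 in N2, and sorbitol-synchronized. SYBR Green I fluorescence read at ex 485/em 535 nm. Percent survival vs untreated; IC50 by nonlinear regression.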

[2] = tested on: RKO; assay: Cytotoxicity against human RKO cells up to 72 uM after 24 to 48 hrs by MTT assay; type: functional, cell-based
Summary of the method: (§2)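 Cells seeded at 10^4 cells cm−2 and left 24 h to adhere. Exposed 24 or 48 h to fresh medium containing compound from DMSO (1 μL per 100 μL) at final 3 and 30 μg mL−1. MTT added at 0.5 mg mL−1, formazan dissolved in DMSO, absorbance read at 550 nm. Triplicate.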

[3] = tested on: MG-63; assay: Cytotoxicity against human MG63 cells up to 72 uM after 24 to 48 hrs by MTT assay; type: functional, cell-based; summary of the method: as §2
[4] = tested on: HepG2; assay: Cytotoxicity against human HepG2 cells up to 72 uM after 24 to 48 hrs by MTT assay; type: functional, cell-based; summary of the method: as §2
[5] = tested on: SH-SY5Y; assay: Cytotoxicity against human SH-SY5Y cells up to 72 uM after 24 to 48 hrs by MTT assay; type: functional, cell-based; summary of the method: as §2
[6] = tested on: T47D; assay: Cytotoxicity against human T47D cells up to 72 uM after 24 to 48 hrs by MTT assay; type: functional, cell-based; summary of the method: as §2
[7] = tested on: HT-29; assay: Cytotoxicity against human HT-29 cells up to 72 uM after 24 to 48 hrs by MTT assay; type: functional, cell-based; summary of the method: as §2
[8] = tested on: Plasmodium falciparum; assay: Antimalarial activity against Plasmodium falciparum Dd2 infected in human erythrocytes after 48 hrs by SYBR Green-1 dye based assay; type: functional, organism-based; conditions: Dd2, 48 h; summary of the method: as §1
[9] = tested on: Caco-2; assay: Cytotoxicity against human Caco2 cells up to 72 uM after 24 to 48 hrs by MTT assay; type: functional, cell-based; summary of the method: as §2

Structure (SMILES) | IC50 [1] [nM] | Activity [2] | Activity [3] | Activity [4] | Activity [5] | Activity [6] | Activity [7] | IC50 [8] [nM] | Activity [9]
CCCCCCCCCCCCCCCc1c(O)c(OC)cc(OC)c1Cl | 1500 | inactive | inactive | inactive | inactive | inactive | inactive | 2300 | inactive
CCCCCCCCCCCCCCCc1cc(OC)cc(OC)c1O | 2100 | – | – | – | – | – | – | 2300 | –
